Measured values: ChEMBL document CHEMBL4190320, “Clathrodin, hymenidin and oroidin, and their synthetic analogues as inhibitors of the voltage-gated potassium channels” (Eur J Med Chem, 2017)
Active and inactive are the calls of the source. The calls are words filed in the database; no cut-off is given here.

Assays:
[1] = biological target: Potassium voltage-gated channel subfamily A member 5 (Rattus norvegicus) (UniProt P19024); test: Inhibition of rat Kv1.5 expressed in Xenopus laevis oocytes at 1 uM at -90 mV holding potential by two-electrode voltage clamp assay relative to control; format: cell-based
[2] = biological target: Potassium voltage-gated channel subfamily A member 2 (Rattus norvegicus) (UniProt P63142); test: Inhibition of rat Kv1.2 expressed in Xenopus laevis oocytes at 1 uM at -90 mV holding potential by two-electrode voltage clamp assay relative to control; format: cell-based
[3] = biological target: T1, Potassium voltage-gated channel subfamily A member 3 (Homo sapiens, UniProt P22001); test: Inhibition of human Kv1.3 expressed in Xenopus laevis oocytes at 1 uM at -90 mV holding potential by two-electrode voltage clamp assay relative to control
[4] = biological target: Potassium voltage-gated channel subfamily A member 4 (Rattus norvegicus) (UniProt P15385); test: Inhibition of rat Kv1.4 expressed in Xenopus laevis oocytes at 1 uM at -90 mV holding potential by two-electrode voltage clamp assay relative to control; format: cell-based
Potassium voltage-gated channel subfamily A member 4 (Rattus norvegicus), sequence (P15385 whole entry): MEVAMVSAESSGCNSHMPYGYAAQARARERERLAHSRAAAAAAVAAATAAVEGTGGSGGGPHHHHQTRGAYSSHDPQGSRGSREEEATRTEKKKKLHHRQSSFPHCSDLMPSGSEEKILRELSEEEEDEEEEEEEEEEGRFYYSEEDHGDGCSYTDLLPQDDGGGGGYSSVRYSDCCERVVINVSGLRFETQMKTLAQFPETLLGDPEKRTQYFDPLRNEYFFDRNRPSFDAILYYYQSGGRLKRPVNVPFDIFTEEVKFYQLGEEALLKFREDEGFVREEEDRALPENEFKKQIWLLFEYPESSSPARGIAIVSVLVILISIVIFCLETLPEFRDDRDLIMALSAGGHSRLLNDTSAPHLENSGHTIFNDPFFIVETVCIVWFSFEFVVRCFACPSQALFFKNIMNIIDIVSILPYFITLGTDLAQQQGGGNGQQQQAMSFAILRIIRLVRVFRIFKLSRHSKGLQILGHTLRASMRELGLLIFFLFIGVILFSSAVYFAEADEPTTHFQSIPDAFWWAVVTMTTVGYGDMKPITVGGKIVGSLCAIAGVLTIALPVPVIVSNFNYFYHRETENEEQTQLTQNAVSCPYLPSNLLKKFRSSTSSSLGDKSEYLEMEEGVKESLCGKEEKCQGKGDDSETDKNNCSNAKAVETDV

[5] = biological target: Potassium voltage-gated channel subfamily A member 6 (Rattus norvegicus) (UniProt P17659); test: Inhibition of rat Kv1.6 expressed in Xenopus laevis oocytes at 1 uM at -90 mV holding potential by two-electrode voltage clamp assay relative to control; format: cell-based
Potassium voltage-gated channel subfamily A member 6 (Rattus norvegicus), sequence (P17659 whole entry): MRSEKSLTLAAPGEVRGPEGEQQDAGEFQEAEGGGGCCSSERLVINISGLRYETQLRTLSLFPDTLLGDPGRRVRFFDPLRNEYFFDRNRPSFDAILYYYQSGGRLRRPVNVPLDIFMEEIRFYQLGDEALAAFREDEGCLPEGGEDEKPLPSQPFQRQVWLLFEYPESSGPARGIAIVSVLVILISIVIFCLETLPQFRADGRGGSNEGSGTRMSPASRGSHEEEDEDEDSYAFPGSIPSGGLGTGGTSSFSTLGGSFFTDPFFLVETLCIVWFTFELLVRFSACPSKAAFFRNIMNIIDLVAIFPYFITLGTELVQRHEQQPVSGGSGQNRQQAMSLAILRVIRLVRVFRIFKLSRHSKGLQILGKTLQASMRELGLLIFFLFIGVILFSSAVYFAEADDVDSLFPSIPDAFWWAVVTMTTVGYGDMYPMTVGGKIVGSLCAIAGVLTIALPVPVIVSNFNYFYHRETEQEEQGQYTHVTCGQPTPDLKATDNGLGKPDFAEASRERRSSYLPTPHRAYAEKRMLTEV

[6] = tested on: Potassium voltage-gated channel subfamily H member 1 (Homo sapiens); test: Inhibition of human Kv10.1 expressed in Xenopus laevis oocytes at 1 uM at -90 mV holding potential by two-electrode voltage clamp assay relative to control
[7] = biological target: T1, Potassium voltage-gated channel subfamily A member 3; test: Inhibition of human Kv1.3 expressed in CHO cells at -80 mV holding potential by whole cell automated patch clamp method; format: cell-based
Procedure, shortened: (§1)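 Human channels stably expressed in CHO cells, dissociated with 0.05% trypsin-EDTA, held in serum-free medium and resuspended in extracellular solution just before recording. Whole-cell QPatch recordings used a -80 mV holding potential and 500 ms steps to +30 mV at 0.067 Hz. Series resistance was 80% compensated with P/n leak subtraction. After 0.1% DMSO vehicle, four escalating concentrations were applied cumulatively.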

[8] = biological target: Potassium voltage-gated channel subfamily A member 1 (Rattus norvegicus) (UniProt P10499); test: Inhibition of rat Kv1.1 expressed in Xenopus laevis oocytes at 1 uM at -90 mV holding potential by two-electrode voltage clamp assay relative to control; format: cell-based
Potassium voltage-gated channel subfamily A member 1 (Rattus norvegicus), sequence (P10499 whole entry): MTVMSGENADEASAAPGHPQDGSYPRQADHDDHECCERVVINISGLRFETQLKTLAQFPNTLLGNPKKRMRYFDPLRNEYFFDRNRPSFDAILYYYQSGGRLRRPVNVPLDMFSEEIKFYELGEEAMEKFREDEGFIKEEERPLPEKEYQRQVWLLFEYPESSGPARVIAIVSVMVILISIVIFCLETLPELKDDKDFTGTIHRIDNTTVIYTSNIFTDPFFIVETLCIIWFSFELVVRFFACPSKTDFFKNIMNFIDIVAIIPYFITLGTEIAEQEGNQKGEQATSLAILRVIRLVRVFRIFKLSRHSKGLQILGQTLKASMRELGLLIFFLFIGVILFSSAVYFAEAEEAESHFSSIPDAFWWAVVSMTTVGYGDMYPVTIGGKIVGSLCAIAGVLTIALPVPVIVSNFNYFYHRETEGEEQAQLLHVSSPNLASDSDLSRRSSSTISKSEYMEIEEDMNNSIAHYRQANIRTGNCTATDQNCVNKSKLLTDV

[9] = biological target: Potassium voltage-gated channel subfamily A member 5 (Homo sapiens, UniProt P22460); test: Inhibition of human Kv1.5 expressed in CHO cells at -80 mV holding potential by whole cell automated patch clamp method; format: cell-based
Potassium voltage-gated channel subfamily A member 5, sequence (P22460 whole entry): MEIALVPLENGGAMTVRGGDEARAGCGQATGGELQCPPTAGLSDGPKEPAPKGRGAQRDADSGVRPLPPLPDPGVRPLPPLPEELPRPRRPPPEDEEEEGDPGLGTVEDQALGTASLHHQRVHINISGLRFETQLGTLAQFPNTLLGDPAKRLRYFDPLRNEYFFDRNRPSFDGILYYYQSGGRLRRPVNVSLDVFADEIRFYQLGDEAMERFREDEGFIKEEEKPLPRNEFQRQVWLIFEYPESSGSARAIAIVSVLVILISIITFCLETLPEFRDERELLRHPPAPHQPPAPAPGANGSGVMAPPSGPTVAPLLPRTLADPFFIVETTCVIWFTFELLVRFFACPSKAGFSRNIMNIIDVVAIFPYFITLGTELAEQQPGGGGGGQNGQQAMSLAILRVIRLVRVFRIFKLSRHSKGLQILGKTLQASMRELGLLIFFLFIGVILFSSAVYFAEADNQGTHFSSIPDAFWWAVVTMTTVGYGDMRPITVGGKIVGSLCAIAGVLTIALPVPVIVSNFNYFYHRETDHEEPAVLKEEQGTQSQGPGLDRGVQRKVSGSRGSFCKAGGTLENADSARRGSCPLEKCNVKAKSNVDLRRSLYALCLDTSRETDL

[10] = biological target: Potassium voltage-gated channel subfamily A member 2 (Homo sapiens, UniProt P16389); test: Inhibition of human Kv1.2 expressed in CHO cells at -80 mV holding potential by whole cell automated patch clamp method; format: cell-based; procedure, shortened: as §1
Potassium voltage-gated channel subfamily A member 2, sequence (P16389 whole entry): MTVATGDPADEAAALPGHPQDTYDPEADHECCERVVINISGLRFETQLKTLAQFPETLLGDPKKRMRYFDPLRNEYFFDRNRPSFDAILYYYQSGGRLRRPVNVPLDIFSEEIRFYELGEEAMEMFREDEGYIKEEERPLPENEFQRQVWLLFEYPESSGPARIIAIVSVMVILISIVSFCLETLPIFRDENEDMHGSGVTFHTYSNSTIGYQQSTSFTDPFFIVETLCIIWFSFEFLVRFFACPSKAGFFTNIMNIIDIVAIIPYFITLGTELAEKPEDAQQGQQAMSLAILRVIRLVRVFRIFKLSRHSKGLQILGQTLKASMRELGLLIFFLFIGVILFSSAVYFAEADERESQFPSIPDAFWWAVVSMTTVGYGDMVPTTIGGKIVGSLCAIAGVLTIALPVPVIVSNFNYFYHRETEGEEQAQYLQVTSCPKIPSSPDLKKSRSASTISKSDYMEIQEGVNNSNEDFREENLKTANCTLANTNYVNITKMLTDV

[11] = biological target: Potassium voltage-gated channel subfamily A member 4 (Rattus norvegicus, UniProt P15385); test: Inhibition of rat Kv1.4 expressed in Xenopus laevis oocytes at -90 mV holding potential by two-electrode voltage clamp assay; format: cell-based
Potassium voltage-gated channel subfamily A member 4 (Rattus norvegicus, UniProt P15385), sequence (P15385 whole entry): as the sequence (P15385 whole entry) above
Procedure, shortened: (§2)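 Stage V-VI Xenopus laevis oocytes were injected with 50 nL cRNA (1 ng/nL). Currents were recorded by two-electrode voltage clamp. IC50 values come from at least 3 independent experiments and are given as mean ± standard error.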

[12] = biological target: Potassium voltage-gated channel subfamily A member 1 (Homo sapiens, UniProt Q09470); test: Inhibition of human Kv1.1 expressed in CHO cells at -80 mV holding potential by whole cell automated patch clamp method; format: cell-based; procedure, shortened: as §1
Potassium voltage-gated channel subfamily A member 1, sequence (Q09470 whole entry): as the sequence (P10499 whole entry) above, with A9V, I202V, T213N, I449M, A471V, G476A, A480T, T481A, D482N counted along it

[13] = biological target: T1, Potassium voltage-gated channel subfamily A member 3; test: Inhibition of human Kv1.3 expressed in Xenopus laevis oocytes at -90 mV holding potential by two-electrode voltage clamp assay
[14] = biological target: Potassium voltage-gated channel subfamily A member 6 (Rattus norvegicus, UniProt P17659); test: Inhibition of rat Kv1.6 expressed in Xenopus laevis oocytes at -90 mV holding potential by two-electrode voltage clamp assay; format: cell-based; procedure, shortened: as §2
Potassium voltage-gated channel subfamily A member 6 (Rattus norvegicus, UniProt P17659), sequence (P17659 whole entry): as the sequence (P17659 whole entry) above

[15] = biological target: Potassium voltage-gated channel subfamily A member 4 (Homo sapiens, UniProt P22459); test: Inhibition of human Kv1.4 expressed in CHO cells at -80 mV holding potential by whole cell automated patch clamp method; format: cell-based; procedure, shortened: as §1
[16] = biological target: Potassium voltage-gated channel subfamily A member 6 (Homo sapiens, UniProt P17658); test: Inhibition of human Kv1.6 expressed in CHO cells at -80 mV holding potential by whole cell automated patch clamp method; format: cell-based; procedure, shortened: as §1
Potassium voltage-gated channel subfamily A member 6 (Homo sapiens, UniProt P17658), sequence (P17658 whole entry): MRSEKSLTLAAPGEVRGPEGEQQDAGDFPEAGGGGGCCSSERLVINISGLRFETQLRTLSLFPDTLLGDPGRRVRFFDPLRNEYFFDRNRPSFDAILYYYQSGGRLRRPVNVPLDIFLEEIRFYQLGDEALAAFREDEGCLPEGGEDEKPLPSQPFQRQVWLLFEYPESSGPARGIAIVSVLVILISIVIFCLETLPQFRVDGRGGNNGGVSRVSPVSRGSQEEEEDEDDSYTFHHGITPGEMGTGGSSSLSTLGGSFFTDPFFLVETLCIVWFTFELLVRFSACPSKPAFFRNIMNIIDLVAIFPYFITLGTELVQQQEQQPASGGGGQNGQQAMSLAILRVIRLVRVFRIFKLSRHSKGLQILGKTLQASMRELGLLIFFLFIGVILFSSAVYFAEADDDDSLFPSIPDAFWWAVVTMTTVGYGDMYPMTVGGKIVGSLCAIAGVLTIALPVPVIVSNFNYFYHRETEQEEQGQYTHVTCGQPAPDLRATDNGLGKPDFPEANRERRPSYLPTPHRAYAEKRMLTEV

Row | SMILES | inhibition [1] | inhibition [2] | inhibition [3] | inhibition [4] | inhibition [5] | inhibition [6] | IC50 [7] [µM] | inhibition [8] | IC50 [9] [µM] | IC50 [10] [µM] | IC50 [11] [µM] | IC50 [12] [µM] | IC50 [13] [µM] | IC50 [14] [µM] | IC50 [15] [µM] | IC50 [16] [µM]
1 | Nc1nc(/C=C/CNC(=O)c2cccnc2)c[nH]1 | inactive | inactive | inactive | inactive | inactive | inactive | > 30 | inactive | – | – | – | – | – | – | – | –
2 | CC(C)(C)OC(=O)N1CCC(C(=O)NC/C=C/c2c[nH]c(N)n2)CC1 | inactive | inactive | inactive | inactive | inactive | inactive | > 30 | inactive | – | – | – | – | – | – | – | –
3 | Nc1nc(/C=C/CNC(=O)c2cc(Cl)c(Cl)[nH]2)c[nH]1 | 62% | inactive | inactive | 90% | inactive | inactive | 1.4 | inactive | 6.1 | > 30 | 0.6 | > 30 | > 10 | 0.17 | 1.5 | 1.6
4 | Nc1nc(/C=C/CNC(=O)c2cc3cc(Cl)ccc3[nH]2)c[nH]1 | inactive | inactive | inactive | inactive | inactive | inactive | 9 | inactive | > 30 | > 30 | – | > 30 | – | – | 17 | 24
5 | COc1ccc2[nH]c(C(=O)NC/C=C/c3c[nH]c(N)n3)cc2c1 | inactive | inactive | inactive | inactive | inactive | inactive | > 30 | inactive | – | – | – | – | – | – | – | –
6 | Nc1nc(CCCNC(=O)c2cc3ccccc3[nH]2)c[nH]1 | inactive | inactive | inactive | inactive | inactive | inactive | – | inactive | – | – | – | – | – | – | – | –
7 | Cc1[nH]c(C(=O)NC/C=C/c2c[nH]c(N)n2)cc1Br | inactive | inactive | inactive | 46% | 63% | inactive | 25 | inactive | > 30 | > 30 | 0.38 | > 30 | > 10 | 9.8 | 12 | 11
8 | Nc1ncc(/C=C/CNC(=O)c2cc(Br)c(Br)[nH]2)[nH]1 [OROIDIN] | inactive | 10% | 58% | 32% | inactive | inactive | 4.7 | inactive | 16 | > 30 | 5.7 | > 30 | 0.82 | > 10 | 2.1 | 4.9
9 | O=c1ccc2c(OCCCCOc3ccccc3)c3ccoc3cc2o1 | – | – | – | – | – | – | – | – | 0.088 | 0.45 | – | 0.25 | – | – | 0.17 | 0.13
10 | Nc1nc(CCCNC(=O)C2Cc3ccccc3N2)c[nH]1 (stereo not given) | inactive | inactive | inactive | inactive | inactive | inactive | > 30 | inactive | – | – | – | – | – | – | – | –
11 | Cc1[nH]c(C(=O)NC/C=C/c2c[nH]c(N)n2)cc1Cl | 72% | inactive | inactive | 71% | inactive | inactive | 25 | 68% | > 30 | > 30 | 0.73 | > 30 | > 10 | > 10 | 15 | 17
12 | Nc1nc(/C=C/CNC(=O)C2CCNCC2)c[nH]1 | inactive | inactive | 28% | inactive | inactive | inactive | > 30 | 22% | – | – | – | – | – | – | – | –
13 | Cc1[nH]c(C(=O)NC/C=C/c2c[nH]c(N)n2)c(Br)c1Br | inactive | inactive | inactive | 33% | 41% | inactive | 17 | inactive | > 30 | > 30 | 0.23 | > 30 | > 10 | > 10 | 12 | 29
14 | Nc1ncc(/C=C/CNC(=O)c2ccc[nH]2)[nH]1 [CLATHRODIN] | inactive | inactive | inactive | inactive | inactive | inactive | > 30 | inactive | > 30 | > 30 | – | > 30 | – | – | > 30 | > 30
15 | Nc1nc(/C=C/CNC(=O)c2cc(Br)c[nH]2)c[nH]1 | 10% | inactive | 32% | 11% | 22% | inactive | 2.5 | inactive | 7.6 | > 30 | – | > 30 | – | – | 5.3 | 3.7
16 | Nc1nc(CCCNC(=O)c2cc(Br)c(Br)[nH]2)c[nH]1 | inactive | inactive | inactive | inactive | inactive | inactive | > 30 | inactive | – | – | – | – | – | – | – | –
17 | Nc1nc(/C=C/CNC(=O)c2cc3ccccc3[nH]2)c[nH]1 | inactive | inactive | inactive | inactive | 42% | inactive | 21 | inactive | > 30 | > 30 | – | > 30 | – | – | 13 | 14
18 | Nc1nc(/C=C/CNC(=O)c2cc3cc(F)ccc3[nH]2)c[nH]1 | inactive | inactive | 28% | inactive | inactive | inactive | 14 | inactive | > 30 | > 30 | – | > 30 | – | – | 8.8 | 7.9
